Series [1] deals with Punta Toro virus. The series is described as follows: Antiviral activity against Punta Toro virus. It counts as functional, organism-based.
Series [2] has as its system Reovirus sp. Nature of the series: Antiviral activity against Reovirus-1. It counts as functional, organism-based.
For series [3], the system named is Respiratory syncytial virus. Nature of the series: Antiviral activity against Respiratory syncytial virus. It counts as functional, organism-based.
For series [4], the system named is Human adenovirus 2. Nature of the series: Antiviral activity against Adenovirus. The series is classed as functional.
The nature of series [5]: Antiviral activity against Human coronavirus 229E infected in human embryonic lung fibroblast cells assessed as reduction in virus-induced cytopathic effect incubated for 5 days by microscopy. The conditions noted are these: 120 h. The series is classed as functional, cell-based. Put shortly:
(§1)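 Confluent HEL cell cultures given serial compound dilutions together with HCoV-229E at MOI 100 and held 5 days at 35 °C. Virus-induced CPE was scored by microscopy. MTS reagent was then added and absorbance at 490 nm read 24 h later. EC50 was taken from the MTS or microscopic read-out and CC50 from MTS. SI = CC50/EC50, both by MTS. Mean ± SEM of three independent experiments.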
Background: Cytopathic effects are the visible damage that an infection or toxin causes in cultured cells.

Series [6] has as its system Vaccinia virus. Nature of the series: Antiviral activity against Vaccinia virus. It counts as functional, organism-based. Particulars: Orthopoxvirus vaccinia.
For series [7], the system named is Vesicular stomatitis virus. Nature of the series: Antiviral activity against Vesicular stomatitis virus. The series is classed as functional, organism-based.
Series [8] deals with Herpes simplex virus unknown type. Nature of the series: Antiviral activity against Herpes simplex virus. The series is classed as functional.
The nature of series [9]: Selectivity index, ratio of CC50 for cytotoxicity against mock-infected human embryonic lung fibroblast cells incubated for 5 days by MTS assay to EC50 for antiviral activity against Human coronavirus 229E infected in human embryonic lung fibroblast cells assessed as reduction in virus-induced cytopathic effect incubated for 5 days by MTS cell viability assay. It counts as toxicity, cell-based. The conditions noted are these: time 5 day, read-out: Ratio CC50/EC50. The gist of the method: as §1

Series [10] deals with Coxsackievirus B4. The series is described as follows: Antiviral activity against Coxsackie B4 virus. The series is classed as functional, organism-based.
In series [11] the test system is Sindbis virus. Nature of the series: Antiviral activity against Sindbis virus. It counts as functional, organism-based.
The test system of series [12] is Human respirovirus 3. Nature of the series: Antiviral activity against Parainfluenza-3 virus. The series is classed as functional, organism-based.
The test system of series [13] is Yellow fever virus. The series is described as follows: Antiviral activity against Yellow fever virus. It counts as functional, organism-based.
Series [14] is described as follows: Antiviral activity against Human coronavirus 229E infected in human embryonic lung fibroblast cells assessed as reduction in virus-induced cytopathic effect incubated for 5 days by MTS cell viability assay. The series is classed as functional, cell-based. Particulars: 120 h. The gist of the method: as §1
Series [15] is described as follows: Cytotoxicity against mock-infected human embryonic lung fibroblast cells incubated for 5 days by MTS assay. The series is classed as cell-based. Particulars: time 5 day. The gist of the method: as §1
Series [16] concerns Human immunodeficiency virus. Nature of the series: Antiviral activity against HIV. It counts as functional, organism-based.
In series [17] the test system is Influenza A virus. The series is described as follows: Antiviral activity against Influenza virus. It counts as functional.

Activity calls are given as the source filed them. No cut-off for these calls is given here. Bounds are passed on as bounds.

A word on the EC50: it is the concentration needed to bring the measured effect to its halfway point. The term CC50 denotes the concentration at which the toxic effect on the cells reaches its halfway point. A lower CC50 goes with harm at low concentration. For `C=C(C)[C@@H]1CC[C@]2(C(=O)O)CC[C@]3(C)[C@H](CC[C@@H]4[C@@]5(C)Cc6nnn(Cc7cc(OC)c(OC)c(OC)c7)c6C(C)(C)[C@@H]5CC[C@]43C)[C@@H]12`, the result in [1], in [2], in series [3], in [4], in series [6] and in [7] was inactive. The outcome in [8], in series [10], in series [11], in [12], in series [13] and in series [16] was inactive. The outcome in series [17] was inactive. Moreover, the results for the EC50 in [5] and in series [14] were 1.6 µM and 1.9 µM, respectively. For the same compound, in series [9], the selectivity ratio at 120 h is 5. This compound also came in with a CC50 at 120 h in series [15] of 10 µM.
Regarding `C=C(C)[C@@H]1CC[C@]2(C(=O)O)CC[C@]3(C)[C@H](CC[C@@H]4[C@@]5(C)Cc6nnn([C@H](C)c7ccccc7)c6C(C)(C)[C@@H]5CC[C@]43C)[C@@H]12`, the outcome in series [1], in series [2], in [3], in series [4], in series [6] and in [7] was inactive. The result in series [8], in [10], in [11], in series [12], in series [13] and in series [16] was inactive. In addition, the outcome in series [17] was inactive. Also, the EC50 is 0.67 µM in series [5] and 1.1 µM in series [14]. In addition, the selectivity ratio at 120 h in series [9] is > 91. In series [15], the CC50 at 120 h was > 100 µM.
With `C=C(C)[C@@H]1CC[C@]2(C(=O)O)CC[C@]3(C)[C@H](CC[C@@H]4[C@@]5(C)Cc6nnn(CCCCCCC)c6C(C)(C)[C@@H]5CC[C@]43C)[C@@H]12`, the result in [1], in series [2], in series [3], in series [4], in [6] and in series [7] was inactive. Moreover, the outcome in series [8], in [10], in [11], in series [12], in [13] and in series [16] was inactive. Also, the result in [17] was inactive. Further, the concentration for a half-maximal effect (EC50) in series [5] came out at 1.1 µM; in series [14] it was 2 µM. Moreover, the selectivity ratio at 120 h in series [9] is 8. The same compound came in with a half-maximal cytotoxic concentration (CC50) at 120 h in series [15] of 16 µM.
`C=C(C)[C@@H]1CC[C@]2(C(=O)O)CC[C@]3(C)[C@H](CC[C@@H]4[C@@]5(C)Cc6nnn(Cc7ccc(C)cc7)c6C(C)(C)[C@@H]5CC[C@]43C)[C@@H]12`: the outcome in series [1], in series [2], in series [3], in series [4], in series [6] and in [7] was inactive. Further, the outcome in series [8], in series [10], in series [11], in series [12], in series [13] and in [16] was inactive. Further, the outcome in series [17] was inactive. In addition, the results for the EC50 in [5] and in series [14] were 3.3 µM and 6.2 µM, respectively. Also, in [9], the selectivity ratio at 120 h stood at 9. In series [15], this compound yielded a half-maximal cytotoxic concentration (CC50) at 120 h of 57 µM.
On to `C=C(C)[C@@H]1CC[C@]2(C(=O)O)CC[C@]3(C)[C@H](CC[C@@H]4[C@@]5(C)Cc6nnn(Cc7cccc8[nH]ccc78)c6C(C)(C)[C@@H]5CC[C@]43C)[C@@H]12`, for which the result in series [1], in series [2], in series [3], in [4], in series [6] and in series [7] was inactive. The outcome in series [8], in [10], in series [11], in series [12], in [13] and in series [16] was inactive. In series [17], the outcome was inactive. Further, the EC50 in series [5] stood at 0.1 µM; in series [14] it was 0.092 µM. Also, the selectivity ratio at 120 h in series [9] was 27. The compound further registered a 50% cytotoxic concentration (CC50) at 120 h in [15] of 2.4 µM.
Consider `C=C(C)[C@@H]1CC[C@]2(C(=O)O)CC[C@]3(C)[C@H](CC[C@@H]4[C@@]5(C)Cc6nn[nH]c6C(C)(C)[C@@H]5CC[C@]43C)[C@@H]12`, for which the outcome in [1], in series [2], in [3], in [4], in series [6] and in series [7] was inactive. The result in series [8], in [10], in [11], in series [12], in [13] and in [16] was inactive. Further, the outcome in series [17] was inactive. Also, the half-maximal effective concentration (EC50) worked out at 3.4 µM in series [5] and 4.3 µM in series [14]. Further, the selectivity ratio at 120 h in series [9] stood at 1.9. The compound also gave a CC50 at 120 h in series [15] of 8.3 µM.
With `C=C(C)[C@@H]1CC[C@]2(C(=O)O)CC[C@]3(C)[C@H](CC[C@@H]4[C@@]5(C)Cc6nnn(Cc7ccc(C(F)(F)F)cc7)c6C(C)(C)[C@@H]5CC[C@]43C)[C@@H]12`, the result in series [1], in series [2], in [3], in series [4], in series [6] and in [7] was inactive. Moreover, the outcome in [8], in series [10], in [11], in [12], in series [13] and in [16] was inactive. The result in series [17] was inactive. The results for the EC50 in series [5] and in series [14] were 3.6 µM and 4.8 µM, respectively. Moreover, in series [9], the selectivity ratio at 120 h is > 10. Also, the CC50 at 120 h in [15] was ≥ 47 µM.
For the compound `C=C(C)[C@@H]1CC[C@]2(C(=O)O)CC[C@]3(C)[C@H](CC[C@@H]4[C@@]5(C)Cc6nnn(CC7CCCCC7)c6C(C)(C)[C@@H]5CC[C@]43C)[C@@H]12`, the result in [1], in [2], in series [3], in series [4], in [6] and in [7] was inactive. Besides, the outcome in series [8], in [10], in series [11], in series [12], in [13] and in series [16] was inactive. For the same compound, in series [17], the result was inactive. Besides, the figures for the 50% effective concentration (EC50) in series [5] and in series [14] were 14 µM and 13 µM, respectively. Further, the CC50 at 120 h in series [15] is 79 µM.
`C=C(C)[C@@H]1CC[C@]2(CO)CC[C@]3(C)[C@H](CC[C@@H]4[C@@]5(C)CC[C@H](O)C(C)(C)[C@@H]5CC[C@]43C)[C@@H]12` [BETULIN]: the figures for the EC50 in series [5] and in series [14] were 11 µM and > 100 µM, respectively. In addition, the midpoint of cytotoxicity in series [15], the CC50 at 120 h, lay at 7.6 µM.
Turning to `C=C(C)[C@@H]1CC[C@]2(C(=O)O)CC[C@]3(C)[C@H](CC[C@@H]4[C@@]5(C)CCC(=O)C(C)(C)[C@@H]5CC[C@]43C)[C@@H]12` [BETUNOLIC ACID], the concentration giving a half-maximal response (EC50) in series [5] and in series [14] was > 100 µM each time. Also, in series [15], the half-maximal cytotoxic concentration (CC50) at 120 h was > 100 µM.
Regarding `CC(C)[C@@H]1CC[C@]2(C)CC[C@]3(C)[C@H](CC[C@@H]4[C@@]5(C)Cc6nnn([C@@H](C)c7ccccc7)c6C(C)(C)[C@@H]5CC[C@]43C)[C@@H]12`, the outcome in series [1], in series [2], in series [3], in [4], in [6] and in series [7] was inactive. The result in series [8], in [10], in series [11], in series [12], in series [13] and in series [16] was inactive. Besides, the outcome in series [17] was inactive.
